Test results published in ChEMBL document CHEMBL4007508, “Discovery and Pre-Clinical Characterization of Third-Generation 4-H Heteroaryldihydropyrimidine (HAP) Analogues as Hepatitis B Virus (HBV) Capsid Inhibitors” (J Med Chem, 2017).
Active and inactive are the calls of the source. No cut-off for these calls is given here.

How the values were obtained:
[1] = tested on: Hepatitis B virus; test: Antiviral activity against HBV infected in hydrodynamic injection BALB/c mouse model assessed as reduction of viral DNA copy numbers in liver at 3 to 12.5 mg/kg, po bid after 5 days by real-time PCR method; assay type: functional, organism-based
Method in brief: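 Female BALB/c mice hydrodynamically injected via tail vein with replication-competent HBV DNA plasmid. From 20 h post-injection, dosed orally for 5 days: 3 or 12.5 mg/kg twice daily, with vehicle and entecavir 0.1 mg/kg once daily as controls. Liver HBV DNA copies measured by real-time qPCR; six mice per group, SEM.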

[2] = Glutathione reactivity assessed as adduct formation of the compound
[3] = Solubility of compound in phosphate buffer at pH 6.5 after one night incubation by HPLC-UV method; assay type: physicochemical
[4] = AUC (0 to infinity) in mouse at 1 mg/kg, iv by LC-MS/MS analysis; assay type: ADME, organism-based; design: dose 1 mg/kg, time infinity, route intravenous; details: in vivo
Method in brief: (§1)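 Single-dose mouse PK following standard procedures: IV 1 mg/kg and PO 3 mg/kg. Plasma CL, Vss, IV t1/2, PO Cmax, AUC(0−∞) in plasma (IV and PO) and liver (PO), and oral bioavailability F derived. Liver/plasma ratio uses the PO AUC(0−∞) values.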

[5] = Fraction unbound in mouse plasma at 1000 nM after 5 hrs by LC-MS/MS analysis; assay type: ADME, cell-free
[6] = Cmax in mouse at 3 mg/kg, po by LC-MS/MS analysis; assay type: ADME, organism-based; design: dose 3 mg/kg, route oral; details: in vivo; method in brief: as §1
[7] = Base ionization constant, pKa of the compound; assay type: physicochemical
[8] = tested on: Hepatitis B virus; test: Antiviral activity against HBV infected in human HepG2(2.2.15) cells assessed as decrease in HBV genome replication after 5 days by qPCR method; assay type: functional, cell-based; details: HepG2 2.2.15, 120 h
Method in brief: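 HepG2.2.15 cells (stable HBV genome, Hep G2-derived; DMEM-F12, 10% FBS, penicillin/streptomycin, 0.5 mg/mL G418) seeded 3 × 10^4/well, incubated overnight at 37 °C. Compounds serially half-log diluted in DMSO, then in medium; final DMSO 0.5%. HBV DNA extracted and quantified by qPCR.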

[9] = AUC (0 to infinity) in mouse liver at 3 mg/kg, po by LC-MS/MS analysis; assay type: ADME, organism-based; design: dose 3 mg/kg, time infinity, route oral; method in brief: as §1
[10] = Permeability of the compound at 150 uM after 18 hrs by PAMPA; assay type: physicochemical; details: read-out: permeability
[11] = Apparent partition coefficient, log D of the compound at pH 7.4; assay type: physicochemical; details: octanol/water
[12] = tested on: Hepatocyte; test: Induction of CYP3A4 mRNA expression in human primary hepatocyte after 24 hrs by real-time PCR relative to rifampicin; assay type: ADME, cell-based; design: concentration or dose not given beside the values; details: hepatocytes
Method in brief: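 CYP3A4 mRNA levels measured in primary human hepatocytes and expressed relative to the positive control rifampicin at 10 μM.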

[13] = Half life in mouse at 1 mg/kg, iv by LC-MS/MS analysis; assay type: ADME, organism-based; details: in vivo; method in brief: as §1
[14] = Cytotoxicity against HBV infected human HepDE19 cells assessed as decrease in cell viability after 5 days by CCK8 assay; assay type: cell-based
Method in brief: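 Tetracycline-inducible HBV HepDE19 cells seeded 5 × 10^3/well and treated with compounds. After 5 days, viability read by CCK-8 (2 h, 37 °C; absorbance 450 and 630 nm).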

[15] = Selectivity index, ratio of CC50 for HBV infected human HepDE19 cells to EC50 for HBV infected in human HepG2(2.2.15) cells
Method in brief: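 Selectivity index calculated as CC50 (HepDE19, CCK-8 viability after 5 days) divided by EC50 (HBV DNA reduction in HepG2.2.15 cells, qPCR).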

[16] = Acid ionization constant, pKa of the compound; assay type: physicochemical
[17] = Volume of distribution at steady state in mouse at 1 mg/kg, iv by LC-MS/MS analysis; assay type: ADME, organism-based; details: in vivo, read-out: Vdss; method in brief: as §1
[18] = Oral bioavailability in mouse at 3 mg/kg, by LC-MS/MS analysis; assay type: ADME, organism-based; details: in vivo; method in brief: as §1
[19] = Fraction unbound in human plasma at 1000 nM after 5 hrs by LC-MS/MS analysis; assay type: ADME, cell-free
[20] = AUC (0 to infinity) in mouse plasma at 3 mg/kg, po by LC-MS/MS analysis; assay type: ADME, organism-based; design: dose 3 mg/kg, route oral, time infinity; method in brief: as §1
[21] = Ratio of AUC (0 to infinity) in mouse liver at 3 mg/kg, po to AUC (0 to infinity) in mouse plasma at 3 mg/kg, po by LC-MS/MS analysis; assay type: ADME, organism-based; details: liver and plasma, read-out: Ratio AUC; method in brief: as §1
[22] = Plasma clearance in mouse at 1 mg/kg, iv by LC-MS/MS analysis; assay type: ADME, organism-based; method in brief: as §1
[23] = target: Voltage-gated inwardly rectifying potassium channel KCNH2 (Homo sapiens, UniProt Q12809); test: (§2) Inhibition of human ERG
Voltage-gated inwardly rectifying potassium channel KCNH2, sequence (Q12809 whole entry): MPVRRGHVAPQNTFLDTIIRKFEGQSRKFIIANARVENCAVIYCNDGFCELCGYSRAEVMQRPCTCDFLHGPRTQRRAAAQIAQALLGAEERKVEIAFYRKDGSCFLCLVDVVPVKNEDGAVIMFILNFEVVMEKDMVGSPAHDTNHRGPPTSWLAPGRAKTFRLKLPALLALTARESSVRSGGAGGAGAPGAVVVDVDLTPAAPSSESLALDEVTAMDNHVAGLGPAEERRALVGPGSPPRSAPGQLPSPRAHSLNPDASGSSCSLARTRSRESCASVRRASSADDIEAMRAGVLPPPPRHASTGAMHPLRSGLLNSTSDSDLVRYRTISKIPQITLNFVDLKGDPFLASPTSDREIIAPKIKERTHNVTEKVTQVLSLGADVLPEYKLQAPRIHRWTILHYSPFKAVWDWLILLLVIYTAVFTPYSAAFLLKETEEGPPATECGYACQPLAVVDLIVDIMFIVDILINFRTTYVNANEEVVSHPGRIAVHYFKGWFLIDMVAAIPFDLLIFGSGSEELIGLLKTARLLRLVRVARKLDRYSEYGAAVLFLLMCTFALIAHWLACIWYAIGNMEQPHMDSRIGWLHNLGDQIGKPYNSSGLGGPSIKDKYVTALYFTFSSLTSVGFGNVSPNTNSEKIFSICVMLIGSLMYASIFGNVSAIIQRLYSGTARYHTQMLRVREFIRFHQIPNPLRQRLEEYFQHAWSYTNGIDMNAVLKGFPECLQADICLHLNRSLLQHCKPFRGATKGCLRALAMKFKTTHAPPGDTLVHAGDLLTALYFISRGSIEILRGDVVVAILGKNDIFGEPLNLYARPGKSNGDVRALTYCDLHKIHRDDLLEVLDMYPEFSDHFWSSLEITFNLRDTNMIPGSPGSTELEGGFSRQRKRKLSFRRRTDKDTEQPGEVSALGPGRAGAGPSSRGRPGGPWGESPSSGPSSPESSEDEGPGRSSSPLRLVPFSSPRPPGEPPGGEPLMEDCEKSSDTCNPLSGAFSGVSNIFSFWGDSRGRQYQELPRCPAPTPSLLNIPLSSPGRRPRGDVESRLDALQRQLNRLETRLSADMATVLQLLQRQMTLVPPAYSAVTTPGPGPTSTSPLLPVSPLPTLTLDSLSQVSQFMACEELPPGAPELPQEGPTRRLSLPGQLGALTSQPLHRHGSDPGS

[24] = target: hERG (KCNH2) (Homo sapiens, UniProt Q12809); test: as §2
hERG (KCNH2), sequence (Q12809 whole entry): as above

[25] = target: Cytochrome P450 2C9 (Homo sapiens, UniProt P11712); test: Inhibition of CYP2C9 (unknown origin); assay type: ADME
Cytochrome P450 2C9, sequence (P11712 whole entry): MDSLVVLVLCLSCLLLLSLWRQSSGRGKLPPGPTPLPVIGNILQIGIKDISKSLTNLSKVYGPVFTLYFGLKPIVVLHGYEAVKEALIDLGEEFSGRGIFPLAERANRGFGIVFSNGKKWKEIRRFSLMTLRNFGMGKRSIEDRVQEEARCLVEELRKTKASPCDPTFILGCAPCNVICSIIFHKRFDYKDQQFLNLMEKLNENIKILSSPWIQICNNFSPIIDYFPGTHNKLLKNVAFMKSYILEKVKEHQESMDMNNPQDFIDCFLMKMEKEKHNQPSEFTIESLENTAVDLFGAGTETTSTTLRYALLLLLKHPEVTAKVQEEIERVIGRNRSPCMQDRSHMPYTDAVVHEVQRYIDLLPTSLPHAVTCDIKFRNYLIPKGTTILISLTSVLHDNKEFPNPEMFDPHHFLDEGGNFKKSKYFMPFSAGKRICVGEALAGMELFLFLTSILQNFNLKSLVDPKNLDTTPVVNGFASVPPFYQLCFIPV
Method in brief: (§3)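 CYP inhibition IC50 measured in a panel of five enzymes: CYP3A4, 2D6, 2C9, 2C19 and 1A2.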

[26] = target: Cytochrome P450 2D6 (Homo sapiens, UniProt P10635); test: Inhibition of CYP2D6 (unknown origin); assay type: ADME; method in brief: as §3
Cytochrome P450 2D6, sequence (P10635 whole entry): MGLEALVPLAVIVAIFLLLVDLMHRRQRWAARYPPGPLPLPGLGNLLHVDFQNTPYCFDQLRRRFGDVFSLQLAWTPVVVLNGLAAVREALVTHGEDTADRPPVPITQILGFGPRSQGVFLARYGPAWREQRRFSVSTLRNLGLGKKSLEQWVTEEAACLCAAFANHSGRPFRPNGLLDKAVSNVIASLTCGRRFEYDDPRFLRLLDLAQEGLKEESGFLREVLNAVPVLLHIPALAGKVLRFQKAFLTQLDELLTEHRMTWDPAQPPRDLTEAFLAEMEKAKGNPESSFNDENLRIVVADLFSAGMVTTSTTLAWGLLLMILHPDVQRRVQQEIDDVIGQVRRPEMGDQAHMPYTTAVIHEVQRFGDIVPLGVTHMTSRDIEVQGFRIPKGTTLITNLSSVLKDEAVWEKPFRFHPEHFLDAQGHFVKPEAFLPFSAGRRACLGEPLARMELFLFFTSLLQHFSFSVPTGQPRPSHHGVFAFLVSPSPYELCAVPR

[27] = target: Cytochrome P450 2C19 (Homo sapiens, UniProt P33261); test: Inhibition of CYP2C19 (unknown origin); assay type: ADME; method in brief: as §3
Cytochrome P450 2C19, sequence (P33261 whole entry): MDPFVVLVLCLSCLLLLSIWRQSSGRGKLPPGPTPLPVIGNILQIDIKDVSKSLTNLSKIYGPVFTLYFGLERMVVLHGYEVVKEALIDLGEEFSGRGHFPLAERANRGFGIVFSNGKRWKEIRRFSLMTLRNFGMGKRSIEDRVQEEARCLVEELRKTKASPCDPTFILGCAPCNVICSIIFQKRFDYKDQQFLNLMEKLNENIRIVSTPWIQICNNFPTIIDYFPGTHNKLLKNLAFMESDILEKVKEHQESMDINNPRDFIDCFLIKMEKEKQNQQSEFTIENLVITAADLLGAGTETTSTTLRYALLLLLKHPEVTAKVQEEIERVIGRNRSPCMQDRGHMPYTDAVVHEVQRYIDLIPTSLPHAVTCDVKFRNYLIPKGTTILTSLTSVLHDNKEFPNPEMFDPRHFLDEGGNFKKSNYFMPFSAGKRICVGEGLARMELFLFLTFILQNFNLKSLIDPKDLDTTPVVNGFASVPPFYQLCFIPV

[28] = target: T1, Cytochrome P450 1A2 (Homo sapiens, UniProt P05177); test: Inhibition of CYP1A2 (unknown origin); assay type: ADME; method in brief: as §3
T1 sequence (P05177 whole entry): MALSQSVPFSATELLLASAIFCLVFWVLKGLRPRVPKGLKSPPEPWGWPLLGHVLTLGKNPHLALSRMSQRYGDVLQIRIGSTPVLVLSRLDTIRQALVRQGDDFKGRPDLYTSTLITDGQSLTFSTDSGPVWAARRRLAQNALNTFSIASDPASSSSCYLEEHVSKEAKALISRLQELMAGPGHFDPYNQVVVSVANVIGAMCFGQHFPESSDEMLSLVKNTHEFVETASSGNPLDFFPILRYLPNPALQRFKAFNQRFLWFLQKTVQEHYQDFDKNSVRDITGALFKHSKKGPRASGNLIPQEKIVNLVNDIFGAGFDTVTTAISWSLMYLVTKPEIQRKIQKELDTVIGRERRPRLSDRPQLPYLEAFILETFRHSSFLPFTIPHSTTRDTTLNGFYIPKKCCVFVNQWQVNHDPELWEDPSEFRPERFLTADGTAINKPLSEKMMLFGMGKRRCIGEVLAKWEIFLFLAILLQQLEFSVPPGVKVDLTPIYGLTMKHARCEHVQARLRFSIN

[29] = tested on: Salmonella typhimurium; test: Mutagenicity in Salmonella typhimurium by Ames test; assay type: toxicity; details: salmonella enterica subsp. enterica serovar typhimurium
[30] = target: T2, Cytochrome P450 3A4 (Homo sapiens, UniProt P08684); test: Inhibition of CYP3A4 (unknown origin); assay type: ADME; method in brief: as §3
T2 sequence (P08684 whole entry): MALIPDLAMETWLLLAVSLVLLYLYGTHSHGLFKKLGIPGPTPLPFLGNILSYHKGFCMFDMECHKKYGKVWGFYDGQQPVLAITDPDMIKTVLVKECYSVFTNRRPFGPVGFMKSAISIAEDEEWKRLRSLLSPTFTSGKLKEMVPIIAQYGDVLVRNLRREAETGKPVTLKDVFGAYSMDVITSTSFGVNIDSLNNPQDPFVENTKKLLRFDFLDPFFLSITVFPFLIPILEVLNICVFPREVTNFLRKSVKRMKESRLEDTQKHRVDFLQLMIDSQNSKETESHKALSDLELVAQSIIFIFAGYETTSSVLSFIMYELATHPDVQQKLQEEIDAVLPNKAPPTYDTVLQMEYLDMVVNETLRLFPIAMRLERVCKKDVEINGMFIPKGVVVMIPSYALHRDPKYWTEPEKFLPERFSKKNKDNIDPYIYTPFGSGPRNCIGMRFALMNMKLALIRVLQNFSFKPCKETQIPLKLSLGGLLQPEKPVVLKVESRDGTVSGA

[31] = target: T2, Cytochrome P450 3A4; test: Time dependent inhibition of CYP3A4 (unknown origin); assay type: ADME

Row | Structure (SMILES) | solubility [3] | AUC(0-inf) [4] | fraction unbound at 5 h, 1 µM [5] | Cmax [6] | pKa [7] | EC50 [8] | AUC(0-inf) [9] | Papp at 18 h, 150 µM [10] | logD [11] | Activity [12] | half-life [13] | CC50 at 120 h [14] | Ratio CC50/EC50 [15] | pKa [16] | Vd [17] | bioavailability [18] | fraction unbound at 5 h, 1 µM [19] | AUC(0-inf) [20] | Kp [21] | clearance [22] | also measured
1 | COC(=O)C1=C(CN2CCOC[C@H]2C(=O)O)NC(c2nccs2)=N[C@H]1c1ccc(F)cc1Cl |  |  |  |  |  |  |  |  |  |  |  |  |  |  |  |  |  |  |  |  | Activity [1]: Active; Stability [2]: Stable
2 | CCOC(=O)C1=C(CN2CCOC[C@H]2C(=O)O)NC(c2nccs2)=N[C@H]1c1cccc(F)c1Cl | > 679 µg/mL | 253 ng·h/mL | 0.022 | 783 ng/mL | 5.7 | 0.8 nM | 2000 ng·h/mL | 3.3 ×10⁻⁶ cm/s | 0.42 | 144% | 180 min | > 100 µM | 125000 | 1.8 | 4.1 L/kg | 82% | 0.02 | 624 ng·h/mL | 3.2 | 66 mL/min/kg | 
3 | COC(=O)C1=C(CN2CCOC[C@H]2C(=O)O)N=C(c2nccs2)N[C@H]1c1ccc(F)cc1Cl | > 666 µg/mL |  | 0.074 | 413 ng/mL | 5.8 |  | 11800 ng·h/mL | 1.4 ×10⁻⁶ cm/s | 0.06 | 111% | 90 min | > 100 µM |  | 1.8 | 2.5 L/kg |  | 0.057 | 962 ng·h/mL | 12.3 |  | inhibition (INH) [23]: Not Active; IC20 [24]: > 10 µM; IC50 [25]: > 50 µM; IC50 [26]: > 50 µM; IC50 [27]: > 50 µM; IC50 [28]: > 50 µM; Activity [29]: Non-Toxic; IC50 [30]: > 50 µM; TDI [31]: Not Active
4 | COC(=O)C1=C(CN2CCOC[C@H]2C(=O)O)NC(c2nccs2)=N[C@H]1c1ccc(F)c(F)c1C | > 604 µg/mL | 379 ng·h/mL | 0.062 | 283 ng/mL | 5.7 | 2 nM | 9210 ng·h/mL | 2.7 ×10⁻⁶ cm/s | 0.44 | 56% | 84 min | > 100 µM | >50000 | < 2.5 | 1.9 L/kg | 30% | 0.054 | 344 ng·h/mL | 27 | 44 mL/min/kg | 
